Published values from different studies.
Lines come from different studies, so protocols differ.

Structure (SMILES)	test system	conditions	half-life
CCc1cc(OC)c2nccc(N3CCc4c(cc(Cn5ccnc5)cc4-c4cn(C)nc4C(F)(F)F)C3=O)c2c1	male Sprague-Dawley rat, plasma	intravenous, 3 mg/kg	1 h
Oc1c(-n2ccnn2)cnn1-c1cc(N2CCOCC2)ncn1	male rat, plasma	intravenous, 5 mg/kg	3.1 h
C#Cc1cccc(Nc2ncnc3cc(OCCOC)c(OCCOC)cc23)c1	male Sprague-Dawley rat, plasma	oral, 12 mg/kg, single dose	2.25 h
O=c1[nH]cc(F)c(=O)[nH]1	Sprague-Dawley rat, plasma	oral, 20 mg/kg	1.81 h
CC(C)(O)[C@H]1CC[C@H](Nc2ccc3ncc(-c4cccc(C(F)(F)F)c4)n3n2)CC1	female Sprague-Dawley rat, plasma	oral, 40 mg/kg	4.1 h
Cc1c(-c2ccccc2)cccc1N1C(=O)c2cc(CN[C@H](C(=O)O)C(C)O)c(OCc3cccc(C#N)c3)cc2C1=O (stereo partly drawn)	Sprague-Dawley rat, plasma	oral, 50 mg/kg	4.33 h
N#Cc1ccc(Nc2nc(N)cc(Oc3c(F)cc(-c4ccc(C#N)cc4)cc3F)n2)cc1	Sprague-Dawley rat, plasma	oral, 5 mg/kg	3.31 h
CCOC(=O)[C@@]12C[C@@H]1[C@@H](n1ccc3c(NC)nc(C#Cc4ccc(Cl)s4)nc31)[C@H](O)[C@@H]2O	male Sprague-Dawley rat, plasma	intravenous, 0.5 mg/kg	1.31 h
COCCOC(=O)C1=C(C)NC(C)=C(C(=O)OC(C)C)C1c1cccc([N+](=O)[O-])c1 (stereo not drawn)	male Sprague-Dawley rat, plasma	intravenous, 3 mg/kg	6.7 h
CNCc1cc(-c2ccccc2F)n(S(=O)(=O)c2cccnc2)c1	male Sprague-Dawley rat, plasma	oral, 10 mg/kg	1 h
N#Cc1[nH]nnc1-c1cccc(OCc2cc(C(F)(F)F)ccc2C(F)(F)F)c1	male Sprague-Dawley rat, plasma	oral, 10 mg/kg	3.9 h
O=C(Nc1ccc(C(F)(F)F)cc1)N1CCC(Cc2cccc(Oc3ccc(C(F)(F)F)cn3)c2)CC1	male Sprague-Dawley rat, blood	oral, 1 mg/kg	7.2 h
N#Cc1[nH]nnc1-c1csc(-c2ccc(Cl)cc2)n1	male Sprague-Dawley rat, plasma	oral, 10 mg/kg	2.9 h
O=C(Nc1cc(F)c(F)c(F)c1)c1ccc(F)c(S(=O)(=O)NCc2cccc(B(O)O)c2)c1	male Sprague-Dawley rat, plasma	intravenous, 2 mg/kg	0.94 h
COc1ccc2c(Cc3ccccc3F)c3n(c(=O)c2c1OC)CCc1cc2c(cc1-3)OCO2	rat, plasma	intravenous, 5 mg/kg	3.07 h
Oc1c(Br)cc(Cl)c2cccnc12	Sprague-Dawley rat, plasma	oral, 20 mg/kg	5.6 h
Nc1ncn([C@H]2C[C@H](O)[C@@H](CO)O2)c(=O)n1	male Wistar rat, plasma	intravenous, 21 µmol/kg	2.43 h
CCNC(=O)c1nc(-c2ccc3[nH]c(-c4nc(C)no4)cc3c2)c(C)[nH]1	Sprague-Dawley rat, plasma	intravenous, 1 mg/kg	0.9 h
C=CC(=O)Nc1cc(Nc2nccc(Nc3cc(Cl)c(F)cc3C(C)(C)O)n2)c(OC)cc1N1CC[C@@H](N(C)C)C1	Wistar rat, plasma	intravenous, 3 mg/kg	6.37 h
COc1cc2c3c(n(CCCN4CCOCC4)c(=O)c2cc1OC)-c1cc2c(cc1C3=O)OCO2	male Fischer 344 rat, plasma	intravenous, 24 mg/m², single dose	3.6 h
CCc1cc(C(=O)NC)c2nccc(N3CCc4c(cc(Cn5ccnc5)cc4-c4cn(C)nc4C(F)(F)F)C3=O)c2c1	male Sprague-Dawley rat, plasma	oral, 100 mg/kg, single dose	3.9 h
Cc1cnc(N2CC3(CCOCC3)C2)c(C(=O)Nc2ccc(C(=O)N3CCc4cc(C(=O)Nc5c(C)cccc5F)sc4-c4ccccc43)cc2)c1	rat, plasma	inhaled, 2.7 mg/kg, single dose	3.4 h
COc1ccc2c(=O)n(C)c(-c3ccccc3)nc2c1	male Sprague-Dawley rat, plasma	oral, 10 mg/kg	0.74 h
COc1nc(-c2cc(C)c(N[C@@H](C)c3cc(F)cc(F)c3)nn2)ccc1-n1cnc(C)c1	male Sprague-Dawley rat, plasma	intravenous, 1 mg/kg, single dose	3.1 h
